# T cruzi repl = T. cruzi replication inhibition | T. cruzi beta-gal in NIH3T3, luminescence, 90 h | inhibition, % (concentration not given with the values) | hit rate 1.4% among 300,000;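 active = mean inhibition across valid replicates above about 55%, limit read from the data; inconclusive = mean below that limit but half or more replicates reach it; inactive = mean below it, under half of replicates reach it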;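 note: signal also drops with host cell toxicity which is not excluded here; 0% = plate median of DMSO wells and 100% = zero luminescence signal; higher percent means less beta-gal luminescence so fewer parasites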
#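 System – NIH/3T3 host cells with β-galactosidase reporter T. cruzi · Doses – single 50 nL compound addition per well in DMSO · Reagent – 5000 T. cruzi trypomastigotes/well · Medium – Low-serum DMEM with 2% FBS · Timing – ≥90 h infection period, 3 h prior cell attachment · Evaluation – parasite load inhibition, % · Technique – GalScreen luminescence, 60 min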
# HIF act = HIF pathway transcriptional activation; U2OS HRE-luciferase reporter, luminescence; normalized: DMSO 0%, desferrioxamine 100%; activation, % at 7.5 µM (by protocol); hit rate 0.32% among 300,000; AID 1910;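 active = mean activation of at least 10% of the iron chelator positive control signal, with at least half of replicates also reaching 10%; inconclusive = mean and replicate majority disagree about reaching 10%; inactive = mean and most replicates under 10%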
# KLF5 inhibitor = inhibitors of KLF5 expression | DLD-1 KLF5 promoter-luciferase reporter, luminescence | inhibition, % at 5 µM | hit rate 0.23% among 290,000 | AID 1700;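 active = inhibition above a per-plate limit of that plate's mean compound inhibition plus 3 SD, cut at about 60% in these data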;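 note: 0% = DMSO wells and 100% = LY294002 at 200 µM; higher means less KLF5 promoter-driven luciferase light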
# Bfl-1 A1 inh = inhibitors of the anti-apoptotic protein A1, read as caspase activation; caspase activation, % (test concentration not listed); hit rate 0.066% among 330,000; MEF A1-2A-BIM cells, Caspase-Glo 3/7 luminescence, 3 h; percent of clofoctol response, vehicle zero;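 active = over half of replicate activation scores above 10%, or exactly half above 10 with the replicate mean above 10; inconclusive = replicate mean below 10 yet half the replicates above 10; inactive = over half of replicates below 10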
# Beta apoptosis = blocks beta cell apoptosis; INS-1E cytokine-induced death, ATP luminescence, 48 h; percent of positive-control rescue, neutral wells zero; protection from apoptosis, % (no concentration beside the values); hit rate 0.8% among 300,000;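 active = Every replicate reaches about 75%, or at least half do and their mean reaches it too, limit read from the data; inconclusive = At least half of replicates reach the limit but their mean does not; inactive = Under half of replicates reach the limit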;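 note: 0% = cytokine-treated negative control wells and 100% = positive control rescue; higher means more ATP so stronger rescue from cytokine killing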
# Numbers without * were called inactive; ? = inconclusive; . = no result shown. Shown are actives, neighbours in structure and some others; about 2.3% of the full set was active somewhere.
SMILES,T cruzi repl,HIF act,KLF5 inhibitor,Bfl-1 A1 inh,Beta apoptosis
O=C1C(=O)c2ccccc2C(O)=C1c1cccc([N+](=O)[O-])c1,-3,23*,-12,-1,6
Cc1cc(/C=N/n2cnnc2)c(C)n1-c1ccc(OCc2ccc(Cl)cc2)cc1,13,-1,-26,0,122*
CCOC(=O)N1CCC(n2c(SCC(=O)NCc3ccccc3)nc3ccccc3c2=O)CC1,18,0,4,1,7
Cc1ccc(NC(=O)CSc2nnc(Cc3csc(C)n3)o2)cc1,.,.,.,0,-5
O=C(NCCCN1CCCC1)C1CCN(C(=O)c2cc3sccc3n2Cc2ccc(F)cc2)CC1,55*,0,23,0,-4
c1ccc(CCN2CCN(c3ncnc4c3cnn4-c3ccccc3)CC2)cc1,64*,0,-15,1,3
COc1ccccc1N(C)S(=O)(=O)c1ccc(C(=O)N(C)Cc2ccc(Cl)s2)cc1,.,.,.,0,5
CC(NC=C1C(=O)OC(C)(C)OC1=O)C(=O)O (stereo unspecified),55*,0,-22,-1,-4
O=c1[nH]c(NCCCO)nc2c1C1(CCCC1)Cc1ccccc1-2,-6,-54,-10,0,104*
O=C(Cn1[nH]c(=O)c2ccccc2c1=O)OCC(=O)N1CCc2ccccc2C1,-3,-1,6,8.3*,-2
COc1ccc(Cn2nnnc2C(c2ccccn2)N2CCN(c3cc(Cl)ccc3C)CC2)cc1 (stereo unspecified),65*,0,10,0,14
CCC(C)(C)n1nnnc1C(c1cccnc1)N1CCCC(C)C1 (stereo unspecified),53,0,2,0,-1
C[C@]12CCC(O)CC1=CCC1C2CC[C@]2(C)/C(=N\NC(N)=S)CCC12 (stereo partly specified),66*,-2,-6,-1,-10
CCOc1ccc(N(CC(=O)N2CCCC2)S(=O)(=O)c2ccc(Cl)cc2)cc1,-8,0,-4,1,-12
COc1cc(NC(=O)COC(=O)/C=C/c2c(C)nn(-c3ccc(F)cc3)c2Cl)cc(OC)c1,60*,0,-7,2,4
O=C(Nc1ccc(S(=O)(=O)N2CCCCC2)cc1)c1ccc(CN2CCc3ccccc3C2)cc1,50,0,48,-1,107*
O=C(N/N=C(\c1ccccc1)c1ccccn1)c1cccc([N+](=O)[O-])c1,58*,131*,67*,1,102*
Cc1nn(-c2ccccc2)c(C)c1/C=N/NC(=O)c1cc(-c2cccc3ccccc23)n[nH]1,39,1,-58,-1,8
O=C(NC1CCCCC1)C(c1cccs1)N(C(=O)Cc1c[nH]c2ccccc12)c1ccc(F)cc1 (stereo unspecified),57*,0,1,0,5
CC1CCN(CC(O)COCCOc2ccc(Br)cc2)CC1 (stereo unspecified),39,0,-9,0,-8
CCOc1ccccc1N1CCN(C(=S)NC(=O)C23CC4CC(CC(C4)C2)C3)CC1,14,404*,-23,0,4
NC(=S)N/N=C/c1ccc(-c2cccc([N+](=O)[O-])c2)o1,32,0,-24,1,7
O=c1c2ccccc2nc(SCCN2CCCCC2)n1CCc1ccccc1,63*,0,-11,0,13
Cn1nc(-c2ccccn2)nc2c(=O)n(C)c(=O)nc1-2,59*,-4,105*,-1,127*
CC(C)c1ccc(-c2cc(C(=O)N3N=C(C(F)F)CC3(O)C(F)F)c3ccccc3n2)cc1 (stereo unspecified),69*,1,-83,0,38
SMILES,T cruzi repl,HIF act,KLF5 inhibitor,Bfl-1 A1 inh,Beta apoptosis
Cc1c(C(=O)NCCS(=O)(=O)N2CCN(c3ccccc3F)CC2)cccc1[N+](=O)[O-],14,2,-22,0,-3
CCOC(=O)c1c(NC(=O)Cn2cnc([N+](=O)[O-])n2)sc2c1CCC(C)C2 (stereo unspecified),57*,-1,-9,0,.
CC1=CC(C)(C)N(C(=O)CSc2nnc(-c3ccc(C)cc3)o2)c2ccc(C)cc21,14,-1,-2,0,82*
O=C(Cc1cccs1)N/N=C\c1ccc([N+](=O)[O-])s1,84*,-1,-24,0,94*
O=C(N/N=C/c1sc(N2CCOCC2)nc1-c1ccccc1)c1cccc(S(=O)(=O)N2CCCC2)c1,77*,-1,-7,0,107*
Cc1ccc(Sc2nnc(Cc3ccccc3)c3ccccc23)cc1,62*,1,14,0,-6
C/C(=N\Nc1nc(C)cc(-c2ccccc2)n1)c1cccc(N)c1,-12,1,-37,-6,89*
Cc1ccn2c(NC3CCCC3)c(-c3ccccn3)nc2c1,65*,7,-48,-1,16
O=C(CN1CCN(S(=O)(=O)c2ccc(Cl)cc2)CC1)c1ccc(O)c(O)c1,8,1,-49,0,4
Cc1cc(C)n(-c2ccc(C(=O)N3CCN(S(=O)(=O)c4ccc(Cl)cc4)CC3)cc2)n1,.,.,.,-1,4
c1ccc(Nc2cccc3c(Nc4ccccc4)cccc23)cc1,56*,0,4,2,27
Cc1cccc(/C=C(\c2nc3ccccc3[nH]2)S(=O)(=O)c2ccccc2)c1,47,2,-7,.,.
CCOc1cccc2sc(N(CCCN(C)C)C(=O)c3ccc(S(=O)(=O)N(C)c4ccccc4)cc3)nc12,56*,0,0,0,-13
CCOC(=O)c1c(NC(=O)CSc2nnc(-c3ccncc3)n2Cc2ccco2)sc(C)c1C,70*,0,-2,0,5
CCN(C(=O)Cc1c(C(=O)O)n(C)c2ccccc12)c1cccc(C)c1,-1,1,9,1,-3
NC(=S)N/N=C/c1ccc(-c2cc(Cl)c(Cl)cc2Cl)o1,64*,0,-28,-1,10
CCOC(=O)C1=C(CNCCc2ccc(Cl)cc2)NC(=O)NC1c1ccc2c(c1)OCO2 (stereo unspecified),57*,0,-4,0,-3
Cc1cc(C)c2nc(N(CCCN(C)C)C(=O)c3ccc4c(c3)CCCC4)sc2c1,58*,-22,.,-1,.
COc1ccc(NC(=O)N2CCCCC2c2cccnc2)cc1 (stereo unspecified),66*,1,-12,1,-14
O=C(N/N=C/c1ccc(Cl)cc1)c1ccc2c(c1)OCO2,4,-5,-79,0,9
N#Cc1ccccc1OCC(=O)N1CCN(S(=O)(=O)c2ccc(Cl)cc2)CC1,.,.,.,0,1
O=C(N/N=C\c1ccc(Cl)s1)c1ccc(Cn2cccn2)o1,-15,2,-6,1,-4
CCCOC(=O)c1[nH]c2c(c1C)C(=O)CC(c1ccc(OC)c(OC)c1)C2 (stereo unspecified),-14,-2,1,0,-1
COc1cccc(/C=N/NC(=S)Nc2cccc(S(=O)(=O)N(C)C)c2)c1,-5,0,6,0,-1
COc1ccc(CC(C)N2CCN(Cc3ccccc3)CC2)c(OC)c1 (stereo unspecified),61*,0,-9,0,1
COc1cccc(C=Nc2cc(C)cc(C)c2)c1O,1,0,-23,-1,-12

# Screening results (PubChem)
